Data as given in ChEMBL document CHEMBL3734722, “Structural Elucidation of a Small Molecule Inhibitor of Protein Disulfide Isomerase” (ACS Med Chem Lett, 2015).
One block for each molecule: values may come before it. The source made the active and inactive calls. No cut-off for these calls is given here.

Tests used:
PC-12 [1] = experiment: Neuroprotective activity against rat PC12 cells expressing mutant HTT-Q103 assessed as cell viability by alamar blue assay; assay type: functional, cell-based
Summary of the method: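 PC12 cells stably carrying inducible mutant HTT plasmid (mHTT-Q103); expression induced, causing death within 48 h. Serial-dilution dose–response; after 48 h Alamar blue added and fluorescence read. Data as mean percent of DMSO-treated uninduced cells ± SD; EC50 from curve.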

[2] = Intrinsic clearance in mouse liver microsome at 0.5 microM incubated upto 45 mins by LC-MS/MS analysis; assay type: ADME; conditions: microsomes, 0.75 h
Summary of the method: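 Mouse liver microsome incubation; intrinsic clearance expressed as mL/min/g, with 7-ethoxycoumarin as reference compound.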

PC-12 [3] = experiment: Neuroprotective activity against rat PC12 cells expressing mutant HTT-Q103 assessed as increase in cell viability compound preincubated for 0,1,2,or 3 days in PC12 growth medium followed by cells addition measured after 48 hrs by alamar blue assay; assay type: functional, cell-based
Summary of the method: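 Compound held at 37 °C for 0, 1, 2 or 3 days in PC12 growth medium, then aliquots added to induced PC12 mHTT-Q103 cells. After 48 h treatment, Alamar blue added and viability quantified by fluorescence plate reader.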

[4] = biological target: Protein disulfide-isomerase (Homo sapiens) (UniProt P07237); experiment: Irreversible binding affinity to PDI catalytic domain a (unknown origin) at 4.5 mM measured after 100 fold dilution for 2 hrs by intrinsic tryptophan fluorescence assay
Protein disulfide-isomerase (Homo sapiens), sequence (P07237 18-508 limits assumed): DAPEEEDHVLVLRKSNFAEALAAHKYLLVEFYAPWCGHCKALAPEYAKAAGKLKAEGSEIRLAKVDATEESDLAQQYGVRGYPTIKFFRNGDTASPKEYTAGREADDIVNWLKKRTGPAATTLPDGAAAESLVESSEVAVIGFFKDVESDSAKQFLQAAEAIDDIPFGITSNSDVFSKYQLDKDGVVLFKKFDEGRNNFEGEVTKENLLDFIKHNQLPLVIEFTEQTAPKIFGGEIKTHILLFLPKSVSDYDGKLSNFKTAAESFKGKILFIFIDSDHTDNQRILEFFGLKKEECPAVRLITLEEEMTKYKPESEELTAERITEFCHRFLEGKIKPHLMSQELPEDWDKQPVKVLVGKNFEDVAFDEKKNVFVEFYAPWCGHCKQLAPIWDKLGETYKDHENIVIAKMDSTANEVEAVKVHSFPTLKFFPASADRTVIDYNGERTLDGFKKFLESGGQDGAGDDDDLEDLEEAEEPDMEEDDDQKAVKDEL
Summary of the method: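 Jump-dilution reversibility test: PDIa (1 mM) incubated with ligand at 4.5 mM, complex diluted 100-fold (to 45 μM ligand, 10 μM PDIa) and dialysed, then Trp emission spectra recorded. Phenylarsine oxide, a covalent vicinal-thiol modifier, processed identically as control.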

[5] = Half life in mouse plasma at 1 uM for 120 mins by LC-MS/MS analysis; assay type: ADME, cell-free
[6] = Plasma protein binding in mouse at 2000 ng/ml for 4 hrs by LC-MS/MS analysis; assay type: ADME, cell-free; conditions: read-out: PPB (converted)
[7] = biological target: Protein disulfide-isomerase (Homo sapiens) (UniProt P07237); experiment: Binding affinity to PDI catalytic domain a (unknown origin) after 1 hrs by intrinsic tryptophan fluorescence assay
Summary of the method: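 PDIa intrinsic Trp fluorescence recorded with varying securinine concentrations; emission spectra taken and intensity at 330 nm normalized; Kd derived from concentration-dependent quenching.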

Compound: CC(C)C1OCCN1CC1COC2(CCCCC2)O1 (stereo not given)
- Activity (PC-12 [1]): inactive

- CLint [2]: 24.58 mL/min/g
Compound: CCOc1ccc2ccc(=O)oc2c1 [ETHOXYCOUMARIN]

Compound: O=C1C=C2C=C[C@H]3C[C@@]2(O1)[C@H]1CCCCN31
- EC50 (PC-12 [1]): 3.3 µM
- Activity (PC-12 [3]): Active
- CLint [2]: 8.3 mL/min/g
- Activity [4]: Active
- half-life at 1 µM [5]: 1.6 h
- fraction unbound at 4 h, 2000 ng/ml [6]: 0.51
- Activity [7]: Dose-dependent effect

Compound: CC(=O)CC(c1ccccc1)c1c(O)c2ccccc2oc1=O (stereo not given) [WARFARIN]
- fraction unbound at 4 h, 2000 ng/ml [6]: 0.06
